A word on the inhibition: it is the drop in the measured response relative to a control, in per cent. As a reminder, the IC50 is the point on the concentration scale where inhibition reaches its midpoint.

Consider one compound from ChEMBL document CHEMBL4376814, “Novel cyclin-dependent kinase 9 (CDK9) inhibitor with suppression of cancer stemness activity against non-small-cell lung cancer” (Eur J Med Chem, 2019).

Active and inactive are the calls of the source. The calls are words filed in the database; no cut-off is given here.

Assay [1] concerns Tyrosine-protein kinase BTK (Homo sapiens), Q06187 [R28H]. As to the kind of experiment: Inhibition of full-length recombinant human BTK R28H mutant at 1 uM using LSNLYHQGKFLQTFCGSPLYRRR as substrate measured after 40 mins in presence of [gamma33P]ATP by scintillation counting method relative to control. In short, it runs like this:
(§1)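 Single-point inhibition at 1 µM was measured in the Eurofins KinaseProfiler panel. Values are the mean of two independent experiments.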

For assay [2], the system named is SNF-related serine/threonine-protein kinase (Homo sapiens), Q9NRH2 [UNDEFINED MUTATION]. As to the kind of experiment: Inhibition of human SNRK E97G/P116A mutant (1 to 505 residues) at 1 uM using KKLRRTLSFAEPG as substrate measured after 40 mins in presence of [gamma33P]ATP by scintillation counting method relative to control. In short, it runs like this: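 Percent inhibition of kinase activity at a single compound concentration, measured by the outsourced Eurofins KinaseProfiler panel. Values are the mean of two independent experiments.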
Chain of SNF-related serine/threonine-protein kinase (Homo sapiens), Q9NRH2 [UNDEFINED MUTATION] (Q9NRH2 whole entry, looked up, stated change not applied, the tested form may be a part): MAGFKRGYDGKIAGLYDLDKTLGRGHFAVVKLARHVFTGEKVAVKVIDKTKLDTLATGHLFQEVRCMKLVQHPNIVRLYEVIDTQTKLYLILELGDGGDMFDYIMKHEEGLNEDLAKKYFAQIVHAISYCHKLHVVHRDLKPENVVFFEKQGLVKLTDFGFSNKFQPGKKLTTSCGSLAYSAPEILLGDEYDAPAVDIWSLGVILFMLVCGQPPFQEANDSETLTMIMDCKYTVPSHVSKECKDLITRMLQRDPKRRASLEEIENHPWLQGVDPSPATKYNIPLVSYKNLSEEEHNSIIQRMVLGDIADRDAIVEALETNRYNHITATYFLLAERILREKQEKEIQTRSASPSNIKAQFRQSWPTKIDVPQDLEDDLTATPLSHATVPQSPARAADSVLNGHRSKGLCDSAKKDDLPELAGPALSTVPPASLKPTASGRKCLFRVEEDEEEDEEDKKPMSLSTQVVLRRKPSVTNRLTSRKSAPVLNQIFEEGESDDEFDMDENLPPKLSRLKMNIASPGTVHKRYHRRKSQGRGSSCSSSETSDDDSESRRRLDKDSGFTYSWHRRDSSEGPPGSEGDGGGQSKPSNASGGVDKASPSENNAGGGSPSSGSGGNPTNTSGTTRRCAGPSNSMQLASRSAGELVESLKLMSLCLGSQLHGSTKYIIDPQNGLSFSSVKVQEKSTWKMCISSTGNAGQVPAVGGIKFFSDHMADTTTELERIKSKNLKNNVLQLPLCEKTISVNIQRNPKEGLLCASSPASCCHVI

The test system of assay [3] is A549. Briefly: Inhibition of tumorsphere formation in human A549 cells assessed as decrease in number of spheres at 0.25 to 1 uM after 2 weeks by microscopic analysis. The class given is functional, cell-based.
The target of assay [4] is Insulin receptor (Homo sapiens) (UniProt P06213). As to the kind of experiment: Inhibition of recombinant human activated IR (1005 to 1310 residues) at 1 uM using KKKSPGEYVNIEFG as substrate measured after 40 mins in presence of [gamma33P]ATP by scintillation counting method relative to control.
In assay [5] the target is Fibroblast growth factor receptor 4 (Homo sapiens) (UniProt P22455). Briefly: Inhibition of recombinant human FGFR4 (442 to 755 residues) at 1 uM using poly(Glu, Tyr) 4:1 as substrate measured after 40 mins in presence of [gamma33P]ATP by scintillation counting method relative to control.
Assay [6] deals with Macrophage colony-stimulating factor 1 receptor (Homo sapiens) (UniProt P07333). Briefly: Inhibition of recombinant human Fms (538 to end residues) at 1 uM using KKKSPGEYVNIEFG as substrate measured after 40 mins in presence of [gamma33P]ATP by scintillation counting method relative to control.
Chain of Macrophage colony-stimulating factor 1 receptor (Homo sapiens) (P07333 whole entry): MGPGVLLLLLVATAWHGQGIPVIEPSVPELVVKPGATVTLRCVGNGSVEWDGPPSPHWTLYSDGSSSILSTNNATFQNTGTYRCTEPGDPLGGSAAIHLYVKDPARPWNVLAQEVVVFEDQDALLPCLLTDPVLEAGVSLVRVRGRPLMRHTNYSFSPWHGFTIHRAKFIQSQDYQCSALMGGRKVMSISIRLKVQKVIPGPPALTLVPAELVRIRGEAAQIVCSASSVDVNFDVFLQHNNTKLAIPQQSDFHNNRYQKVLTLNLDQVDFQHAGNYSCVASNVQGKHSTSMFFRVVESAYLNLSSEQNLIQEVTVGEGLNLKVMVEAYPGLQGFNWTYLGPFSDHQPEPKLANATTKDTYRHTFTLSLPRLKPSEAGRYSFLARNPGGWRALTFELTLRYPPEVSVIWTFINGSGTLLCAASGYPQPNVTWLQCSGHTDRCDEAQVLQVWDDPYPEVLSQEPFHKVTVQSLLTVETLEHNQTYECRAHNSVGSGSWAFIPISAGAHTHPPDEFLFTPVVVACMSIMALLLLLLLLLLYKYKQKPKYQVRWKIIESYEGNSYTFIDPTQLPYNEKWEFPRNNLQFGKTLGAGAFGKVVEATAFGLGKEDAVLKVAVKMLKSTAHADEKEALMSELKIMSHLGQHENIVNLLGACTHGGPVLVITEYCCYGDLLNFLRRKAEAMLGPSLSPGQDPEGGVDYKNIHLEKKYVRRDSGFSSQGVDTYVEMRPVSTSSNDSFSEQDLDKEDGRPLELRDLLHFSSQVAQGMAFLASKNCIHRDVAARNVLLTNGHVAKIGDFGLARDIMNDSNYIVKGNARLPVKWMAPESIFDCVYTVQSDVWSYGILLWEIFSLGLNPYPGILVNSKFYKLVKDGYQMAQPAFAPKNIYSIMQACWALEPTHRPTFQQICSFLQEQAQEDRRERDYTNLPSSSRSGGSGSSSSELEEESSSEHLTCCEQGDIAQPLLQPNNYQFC
The target in assay [7] is CDK3/Cyclin E (Homo sapiens) (UniProt P24864+Q00526). As to the kind of experiment: Inhibition of recombinant full-length human CDK3/cyclinE at 1 uM using Histone H1 as substrate measured after 40 mins in presence of [gamma33P]ATP by scintillation counting method relative to control. The class given is protein-complex assay.
For a further assay, the system named is Hep 3B2. As to the kind of experiment: Antiproliferative activity against human Hep3B cells assessed as inhibition of cell viability after 72 hrs by CCK-8 assay. The class given is functional, cell-based. In short, it runs like this:
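Cells kept at 37 °C, 5% CO2 in DMEM or RPMI-1640 with 10% FBS and 1% penicillin/streptomycin, then seeded at 3000 cells/well (adherent) or 10,000 cells/well (suspension). Exposed to a range of concentrations for 72 h. CCK-8 added for 1-4 h before reading A450. […] Three independent experiments.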
(In general: Tetrazolium assays rely on reduction of a dye to a coloured formazan, in cell work by metabolically active cells.)

A further assay concerns NCI-H1299. As to the kind of experiment: Induction of apoptosis in human H1299 cells assessed as necrotic cells at 0.25 uM after 48 hrs by AnnexinV-FITC/PI staining-based flow cytometric analysis (reference value: 0.9%). The class given is functional. (Flow cytometry measures light scatter and fluorescence of single cells or particles in a stream.)
Assay [8] deals with Mast/stem cell growth factor receptor Kit (Homo sapiens), P10721 [D816V]. As to the kind of experiment: Inhibition of recombinant human cKit (544 to end residues) D816V mutant at 1 uM using poly(Glu, Tyr) 4:1 as substrate measured after 40 mins in presence of [gamma33P]ATP by scintillation counting method relative to control. In short, it runs like this:
as §1

In assay [9] the target is Mitogen-activated protein kinase 1 (Homo sapiens) (UniProt P28482). As to the kind of experiment: Inhibition of recombinant full-length human MAPK2 at 1 uM using MBP as substrate measured after 40 mins in presence of [gamma33P]ATP by scintillation counting method relative to control.
Chain of Mitogen-activated protein kinase 1 (Homo sapiens) (P28482 whole entry): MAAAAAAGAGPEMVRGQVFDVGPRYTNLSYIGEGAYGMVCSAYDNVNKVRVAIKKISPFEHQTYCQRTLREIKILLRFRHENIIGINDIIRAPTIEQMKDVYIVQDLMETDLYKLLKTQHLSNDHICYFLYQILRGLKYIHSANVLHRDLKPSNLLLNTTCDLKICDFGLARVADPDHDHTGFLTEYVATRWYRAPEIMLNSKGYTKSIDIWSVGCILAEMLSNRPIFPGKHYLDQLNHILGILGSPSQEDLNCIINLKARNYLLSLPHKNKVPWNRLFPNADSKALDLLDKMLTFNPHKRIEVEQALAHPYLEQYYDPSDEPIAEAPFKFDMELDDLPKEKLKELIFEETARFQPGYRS
The subject of assay [10] is A549. Briefly: Induction of apoptosis in human A549 cells assessed as necrotic cells at 0.5 uM after 48 hrs by AnnexinV-FITC/PI staining-based flow cytometric analysis (reference value: 0.664%). The class given is functional.
In assay [11] the target is Serine/threonine-protein kinase Chk1 (Homo sapiens) (UniProt O14757). As to the kind of experiment: Inhibition of full length recombinant human CHK1 at 1 uM using KKKVSRSGLYRSPSMPENLNRPR as substrate measured after 40 mins in presence of [gamma33P]ATP by scintillation counting method relative to control.
Chain of Serine/threonine-protein kinase Chk1 (Homo sapiens) (O14757 whole entry): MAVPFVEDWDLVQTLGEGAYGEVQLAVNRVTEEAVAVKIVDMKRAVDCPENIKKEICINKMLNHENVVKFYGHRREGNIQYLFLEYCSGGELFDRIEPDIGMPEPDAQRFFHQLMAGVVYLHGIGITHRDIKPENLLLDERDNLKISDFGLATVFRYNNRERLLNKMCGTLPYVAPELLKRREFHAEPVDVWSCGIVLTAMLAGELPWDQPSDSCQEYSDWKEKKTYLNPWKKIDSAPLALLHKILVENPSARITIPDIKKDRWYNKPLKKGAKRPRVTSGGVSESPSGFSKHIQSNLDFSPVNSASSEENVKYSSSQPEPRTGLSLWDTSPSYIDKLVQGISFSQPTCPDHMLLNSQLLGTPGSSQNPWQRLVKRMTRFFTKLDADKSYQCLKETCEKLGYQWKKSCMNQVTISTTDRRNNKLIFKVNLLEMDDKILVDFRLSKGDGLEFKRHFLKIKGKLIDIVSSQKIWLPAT
The test system of assay [12] is Calcium/calmodulin-dependent protein kinase kinase 2 (Homo sapiens), Q96RR4 [T85S]. Briefly: Inhibition of recombinant full-length human CaMKK2 T85S mutant at 1 uM using calmodulin as substrate measured after 40 mins in presence of [gamma33P]ATP by scintillation counting method relative to control.
Chain of Calcium/calmodulin-dependent protein kinase kinase 2 (Homo sapiens), Q96RR4 [T85S] (Q96RR4 whole entry T85S, the tested form may be a part): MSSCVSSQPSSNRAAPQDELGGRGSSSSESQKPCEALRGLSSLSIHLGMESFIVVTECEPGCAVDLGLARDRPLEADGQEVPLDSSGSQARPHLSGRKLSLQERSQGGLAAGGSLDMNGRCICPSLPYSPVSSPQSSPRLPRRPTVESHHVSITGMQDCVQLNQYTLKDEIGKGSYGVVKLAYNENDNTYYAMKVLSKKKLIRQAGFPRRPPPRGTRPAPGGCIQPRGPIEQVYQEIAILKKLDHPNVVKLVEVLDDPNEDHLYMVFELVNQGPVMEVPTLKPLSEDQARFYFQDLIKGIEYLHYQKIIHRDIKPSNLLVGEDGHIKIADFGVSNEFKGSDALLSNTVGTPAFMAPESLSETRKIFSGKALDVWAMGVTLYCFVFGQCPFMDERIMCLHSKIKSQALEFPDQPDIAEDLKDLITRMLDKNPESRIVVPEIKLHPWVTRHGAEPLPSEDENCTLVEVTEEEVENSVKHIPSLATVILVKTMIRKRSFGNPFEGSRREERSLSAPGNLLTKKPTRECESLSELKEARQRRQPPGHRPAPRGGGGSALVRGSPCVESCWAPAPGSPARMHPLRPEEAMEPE
Assay [13] addresses Calcium/calmodulin-dependent protein kinase type II subunit gamma (Homo sapiens) (UniProt Q13555). As to the kind of experiment: Inhibition of recombinant full-length human CaMK2gamma (1 to 330 residues) at 1 uM using calmodulin as substrate measured after 40 mins in presence of [gamma33P]ATP by scintillation counting method relative to control.
Assay [14] deals with Eukaryotic translation initiation factor 2-alpha kinase 3 (Homo sapiens) (UniProt Q9NZJ5). Briefly: Inhibition of recombinant human PEK (536 to end residues) at 1 uM using RSRSRSRSRSRSR as substrate measured after 40 mins in presence of [gamma33P]ATP by scintillation counting method relative to control.
Assay [15] concerns A549. As to the kind of experiment: Induction of apoptosis in human A549 cells after 48 hrs by AnnexinV-FITC staining-based flow cytometric analysis. The class given is functional, cell-based.
The test system of the next assay is MCF7. As to the kind of experiment: Antiproliferative activity against human MCF7 cells assessed as inhibition of cell viability at 500 nM after 72 hrs by CCK-8 assay relative to control. The class given is functional. The conditions noted are these: MCF7, 72 h. In short, it runs like this:
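Single-concentration viability screen using CCK-8. Cells were seeded at 3000/well and treated for 72 h. A450 read after 1-4 h with reagent. Percent inhibition calculated against untreated control and blank wells as (Ac−As)/(Ac−Ab)×100%.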

The subject of assay [16] is Mast/stem cell growth factor receptor Kit (Homo sapiens), P10721 [D816H]. As to the kind of experiment: Inhibition of recombinant human cKit (544 to end residues) D816H mutant at 1 uM using GGMEDIYFEFMGGKKK as substrate measured after 40 mins in presence of [gamma33P]ATP by scintillation counting method relative to control. In short, it runs like this:
as §1

Assay [17] concerns the target Serine/threonine-protein kinase Nek1 (Homo sapiens) (UniProt Q96PY6). As to the kind of experiment: Inhibition of recombinant human NEK1 (1 to 505 residues) at 1 uM using RLGRDKYKTLRQIRQ as substrate measured after 40 mins in presence of [gamma33P]ATP by scintillation counting method relative to control.
Assay [18] addresses CDK9/cyclin T1 (Homo sapiens) (UniProt O60563+P50750). The conditions noted are these: 1 uM.
Assay [19] concerns A549. As to the kind of experiment: Induction of cell cycle arrest in human A549 cells assessed as accumulation at G2/M phase after 24 hrs by propidium iodide/RNase staining based flow cytometric analysis. The class given is functional. In short, it runs like this: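 A549 and H1299 plated at 5×10^5 cells/mL in 6-well plates, treated after adherence for 24 h. Washed with PBS, fixed overnight in ice-cold 75% ethanol, stained with propidium iodide plus RNase A for 30 min at 37 °C, analysed by flow cytometry for phase distribution. Means ± SD, three independent experiments.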

Chain of Mast/stem cell growth factor receptor Kit (Homo sapiens), P10721 [D816H] (P10721 whole entry D816H): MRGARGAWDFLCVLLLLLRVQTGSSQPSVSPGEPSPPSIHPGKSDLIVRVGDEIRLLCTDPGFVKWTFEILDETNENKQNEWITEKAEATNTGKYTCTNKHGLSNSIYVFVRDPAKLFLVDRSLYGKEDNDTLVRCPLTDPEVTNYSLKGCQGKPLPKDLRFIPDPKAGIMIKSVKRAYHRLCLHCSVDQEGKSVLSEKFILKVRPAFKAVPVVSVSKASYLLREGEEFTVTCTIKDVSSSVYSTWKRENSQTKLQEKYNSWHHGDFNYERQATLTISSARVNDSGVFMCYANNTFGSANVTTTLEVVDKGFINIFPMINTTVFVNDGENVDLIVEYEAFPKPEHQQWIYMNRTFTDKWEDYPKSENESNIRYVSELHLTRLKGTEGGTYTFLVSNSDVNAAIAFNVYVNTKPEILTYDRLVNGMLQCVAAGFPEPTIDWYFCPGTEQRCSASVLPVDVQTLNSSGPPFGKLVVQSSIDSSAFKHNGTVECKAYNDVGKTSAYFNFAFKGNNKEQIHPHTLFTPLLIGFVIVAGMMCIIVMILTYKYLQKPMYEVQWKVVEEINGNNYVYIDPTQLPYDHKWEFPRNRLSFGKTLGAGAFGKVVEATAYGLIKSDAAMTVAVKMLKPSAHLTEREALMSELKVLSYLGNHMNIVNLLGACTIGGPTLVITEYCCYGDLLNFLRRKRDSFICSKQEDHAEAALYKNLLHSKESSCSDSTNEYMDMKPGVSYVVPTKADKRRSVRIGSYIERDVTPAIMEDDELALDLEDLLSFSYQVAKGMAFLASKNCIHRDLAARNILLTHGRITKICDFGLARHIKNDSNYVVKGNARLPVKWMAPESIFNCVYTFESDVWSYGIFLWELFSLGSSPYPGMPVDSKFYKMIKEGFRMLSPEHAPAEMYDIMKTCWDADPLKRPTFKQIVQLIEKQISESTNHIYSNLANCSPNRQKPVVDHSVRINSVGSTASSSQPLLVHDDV
Chain of Tyrosine-protein kinase BTK (Homo sapiens), Q06187 [R28H] (Q06187 whole entry R28H): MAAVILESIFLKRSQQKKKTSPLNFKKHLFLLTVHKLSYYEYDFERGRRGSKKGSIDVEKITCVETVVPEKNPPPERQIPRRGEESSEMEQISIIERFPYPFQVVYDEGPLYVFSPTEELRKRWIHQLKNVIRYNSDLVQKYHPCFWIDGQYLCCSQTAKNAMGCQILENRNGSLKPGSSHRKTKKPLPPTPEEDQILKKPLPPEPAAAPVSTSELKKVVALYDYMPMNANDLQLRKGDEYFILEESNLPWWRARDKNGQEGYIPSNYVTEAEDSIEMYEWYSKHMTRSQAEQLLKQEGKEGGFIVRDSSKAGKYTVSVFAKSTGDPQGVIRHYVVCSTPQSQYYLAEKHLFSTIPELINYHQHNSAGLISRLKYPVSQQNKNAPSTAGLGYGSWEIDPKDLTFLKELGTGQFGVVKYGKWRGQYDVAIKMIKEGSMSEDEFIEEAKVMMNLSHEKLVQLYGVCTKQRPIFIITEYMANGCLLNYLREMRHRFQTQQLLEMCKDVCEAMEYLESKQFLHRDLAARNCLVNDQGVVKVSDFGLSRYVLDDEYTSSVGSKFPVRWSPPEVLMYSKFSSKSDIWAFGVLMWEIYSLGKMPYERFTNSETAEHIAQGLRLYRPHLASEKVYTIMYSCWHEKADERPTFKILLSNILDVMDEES
Chain of Mast/stem cell growth factor receptor Kit (Homo sapiens), P10721 [D816V] (P10721 whole entry D816V): as the sequence (P10721 whole entry D816H) above, with H816V counted along it

Consider `CN(C)C(=O)c1cc2cnc(Nc3ccc(NC(=O)CCCCCCCN=C=S)cc3)nc2n1C1CCCC1`, for which the inhibition is 1% in assay [1]; 7% in assay [2]; -7% in assay [4]; -2% in assay [5]; 68% in assay [6]; 82% in assay [7]. The inhibition in assay [8] is 11%; in assay [9], 7%; in [11], -9%; in assay [12], 88%; in assay [13], 53%; in assay [14], 6%. In addition, the inhibition amounted to 59% in assay [16], 69% in assay [17] and 98% in assay [18]. The outcome in the assay on A549 [3] was Active. In addition, the IC50 in the assay on Hep 3B2 came to 5.61 µM. Also, the Activity in the assay on NCI-H1299 is 0.669%; in the assay with A549 [10], 6.11%; in the assay on A549 [15], “Dose-dependent effect”; in the assay on A549 [19] it was “Dose-dependent effect”. The inhibition at 0.5 µM in the assay with MCF7 was found to be 62%.
